Compound activity: PubChem BioAssay, NMMLSC
Most compounds without a hit are left out; they make up all but 0.9% or so of the library.
ABCG2 inh: ABCG2 efflux pump inhibitors, primary screen, multiplex with ABCB1, IgMXP3 cells, flow cytometry | actives 0.1% (n = 190,000) | JC-1 efflux | inhibition, % at 6.6 µM;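 active = inhibition above 80%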
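System: two drug-resistant human cell lines, ABCG2 and ABCB1; controls: nicardipine high and DMSO low controls; times: 10 min exposure at 25 °C with rotation, no wash; detection: flow cytometry of retained JC-1 fluorescence; read-out basis: percent efflux inhibition, scaled nicardipine 100% to DMSO 0%; doses: one concentration, 6.6 µM final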
RGS4-Gao reg: modulators of RGS4 binding to Galphao, primary screen, biochemical, multiplexed bead flow cytometry. binding response (% of control), % at 10 µM. actives 0.33% (n = 220,000). AID 1415, 2008. actives lie on both sides; in the data active = binding response below about 49% or above about 150%; inactive = in between;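 note: fluorescent Galphao activated with aluminum fluoride binding bead-coupled RGS4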
RGS7-Gao reg: RGS7-Galphao binding modulators, primary screen, biochemical, multiplexed bead flow cytometry; binding response (% of control), % at 10 µM; AID 1439, 2008; actives 0.35% (n = 220,000); actives lie on both sides; in the data active = binding response below about 49% or above about 150%; inconclusive = no clear call, values can overlap the other calls; inactive = in between;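 note: fluorescent Galphao held in activated GDP-AlF4 state binding bead-coupled RGS7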
ABCB1 inh: ABCB1 efflux pump inhibitors, primary screen, cell-based, multiplex, flow cytometry, ABCG2 counter-screen; ATP-dependent translocase ABCB1 (Homo sapiens), P08183; CCRF-Adr cells, JC-1 efflux; inhibition, % at 6.6 µM; actives 0.067% (n = 190,000); AID 1326, 2008; in the data active = inhibition above about 40%;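 note: higher value means more JC-1 retained so stronger ABCB1 efflux block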
RGS8-Gao: RGS8-Galphao binding modulators, primary screen, biochemical, multiplexed bead flow cytometry | actives lie on both sides | response (percent of control binding), % at 10 µM | actives 0.34% (n = 220,000) | AID 1423, 2008; in the data active = response below about 60% or above about 140%; inactive = in between;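 note: Galphao activated as the GDP aluminium fluoride complex binding bead-coupled RGS8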
RGS16-Gao HTS: modulators of RGS16 binding to Galphao, primary screen, biochemical, human proteins, multiplexed bead flow cytometry; binding response (% of control), % at 10 µM; Regulator of G-protein signaling 16 (Homo sapiens) + Guanine nucleotide-binding protein …; bead-based flow cytometry RGS16-Galphao binding, fluorescence; actives lie on both sides; actives 0.38% (n = 220,000);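 note: Galphao activated by GDP with aluminum fluoride before binding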
Target sequence (O15492 whole entry, looked up): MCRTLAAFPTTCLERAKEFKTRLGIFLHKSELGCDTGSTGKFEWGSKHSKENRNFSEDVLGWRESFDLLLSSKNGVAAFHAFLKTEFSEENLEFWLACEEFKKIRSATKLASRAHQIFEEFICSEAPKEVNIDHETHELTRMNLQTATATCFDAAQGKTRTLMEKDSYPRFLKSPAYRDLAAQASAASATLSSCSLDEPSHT
Target sequence (P09471 whole entry, looked up): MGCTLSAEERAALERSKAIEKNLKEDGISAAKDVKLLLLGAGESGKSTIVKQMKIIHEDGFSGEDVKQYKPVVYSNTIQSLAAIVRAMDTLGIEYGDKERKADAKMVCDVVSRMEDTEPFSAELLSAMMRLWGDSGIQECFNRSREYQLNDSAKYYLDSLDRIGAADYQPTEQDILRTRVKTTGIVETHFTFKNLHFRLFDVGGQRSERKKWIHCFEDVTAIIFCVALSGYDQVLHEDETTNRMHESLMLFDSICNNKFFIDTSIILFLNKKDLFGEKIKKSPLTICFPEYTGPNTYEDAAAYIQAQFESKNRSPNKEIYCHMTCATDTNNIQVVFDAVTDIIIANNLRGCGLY
RGS-Gao: modulators of RGS–Galpha-o binding, primary screen, biochemical, multiplexed beads, flow cytometry, RGS4/7/8/16/19; shares compounds with RGS16-Gao HTS; multiplexed bead flow cytometry; RGS4–Galpha-o binding response, % at 10 µM; actives 99% (n = 1,600); AID 1504, 2009;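 note: fluorescently labeled Galpha-o bound to GDP with aluminium fluoride binding biotinylated RGS beads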
Avidin counter: disruption of biotin probe capture by avidin, counter-screen for RGS protein interaction modulators, biochemical, flow cytometry, bead-based | AID 1783, 2009 | streptavidin beads, fluorescein-biotin binding | inhibition, % at 10 µM | shares compounds with RGS16-Gao HTS | 1,700 tested, under 10 active;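 active = inhibition above 50%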;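 note: median green fluorescence of gated singlet beads compared with DMSO control wells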
RGS8-Gao single: RGS8-Galphao binding modulators, confirmation, biochemical, multiplexed bead flow cytometry, single concentration; binding response (% of control), % at 10 µM; actives 3% (n = 1,700); bead-based flow cytometry RGS8-Galphao binding, fluorescence; actives lie on both sides; shares compounds with RGS16-Gao HTS; in the data active = binding response below about 72% or above about 130%; inactive = in between;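 note: Galphao activated as GDP AlF4 complex before binding bead RGS8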
RGS7-Gao single: RGS7-Galphao binding modulators, confirmation, biochemical, multiplexed bead flow cytometry, single concentration; shares compounds with RGS16-Gao HTS; bead-based flow cytometry RGS7-Galphao binding; actives lie on both sides; response (percent of control binding), % at 10 µM; actives 7.8% (n = 1,700); AID 1837, 2009; in the data active = response below about 75% or above about 130%; inactive = in between;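 note: fluorescent Galphao activated with GDP and aluminum fluoride binding bead-coupled RGS7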
RGS16-Gao conf: modulators of RGS16-Galphao protein binding, confirmation, biochemical, single concentration, multiplexed bead flow cytometry; shares compounds with RGS16-Gao HTS; bead-based flow cytometry; actives lie on both sides; response (% of control binding), % at 10 µM; actives 4% (n = 1,700); AID 1838, 2009; in the data active = response below about 74% or above about 130%; inactive = in between;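 note: Galphao activated as the GDP aluminium fluoride complex binding bead-coupled RGS16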
RGS4-Gao single: modulators of RGS4-Galphao protein binding, confirmation, biochemical, single concentration, multiplexed bead flow cytometry; shares compounds with RGS16-Gao HTS; actives lie on both sides; binding response (% of control), % at 10 µM; actives 4% (n = 1,700); AID 1840, 2009; in the data active = binding response below about 74% or above about 130%; inactive = in between
RGS19-Gao conf: regulators of RGS19-Galphao binding, confirmation, biochemical, single point, multiplexed bead flow cytometry. shares compounds with RGS16-Gao HTS. bead-based flow cytometry RGS19-Galphao binding; actives lie on both sides. response (percent of control binding), % at 10 µM. actives 5% (n = 1,700). AID 1841, 2009; in the data active = response below about 50% or above about 160%; inactive = in between
Large screens that a line does not name were inactive (follow-up assays come after a bar, where shown); [ ] = remark or other dose. Unless noted, the rule behind the calls is not given here.

Cc1cc(C)c2oc(C(=O)Nc3ccc(S(=O)(=O)N4CCCC(C)C4)cc3)cc(=O)c2c1 (configuration not stated)	RGS4-Gao reg 152[activator], RGS7-Gao reg 168[activator] | Avidin counter inactive | RGS8-Gao single inactive | RGS7-Gao single inactive | RGS16-Gao conf inactive | RGS4-Gao single inactive | RGS19-Gao conf inactive
O=C(NC1(C(F)(F)F)NC(=O)N(Cc2ccccc2)C1=O)c1cccnc1 (configuration not stated)	none
CCOc1ccc(NC(=O)Cn2sc3nc(C)cc(C)c3c2=O)cc1	RGS7-Gao reg inconclusive (no result: ABCG2 inh, ABCB1 inh)
C=CCSc1nnc(NC(=O)c2cn(CC)c3nc(C)ccc3c2=O)s1	RGS7-Gao reg inconclusive
COc1ccccc1NS(=O)(=O)c1cc(NC(=O)c2ccncc2)ccc1N1CCOCC1	RGS16-Gao HTS 22 | RGS-Gao 95 | Avidin counter inactive | RGS8-Gao single inactive | RGS7-Gao single inactive | RGS16-Gao conf inactive | RGS4-Gao single inactive | RGS19-Gao conf inactive
COc1ccc2c(c1)c1nc(SCC(C)C)n(CCO)c(=O)c1n2C	RGS4-Gao reg 40.9, RGS7-Gao reg 42.5, RGS8-Gao 48.5 | Avidin counter inactive | RGS8-Gao single inactive | RGS7-Gao single inactive | RGS16-Gao conf inactive | RGS4-Gao single inactive | RGS19-Gao conf inactive
CCCC(=O)Nc1ccc2c(c1)nc(CCN1CCCCC1)n2C	RGS7-Gao reg inconclusive (no result: ABCG2 inh, ABCB1 inh)
Cc1ccc(-n2cccn2)c([C@@H]2C[C@H]3CN(C)C(=O)[C@]34CCCN24)c1	none
CCNC(=O)C(Sc1ccccc1)c1ccccc1 (configuration not stated)	RGS16-Gao HTS 252[activator] | RGS-Gao 106 | Avidin counter inactive | RGS8-Gao single inactive | RGS7-Gao single inactive | RGS16-Gao conf inactive | RGS4-Gao single inactive | RGS19-Gao conf inactive
